According to ChEMBL document CHEMBL1148273, “Vancomycin disulfide derivatives as antibacterial agents” (Bioorg Med Chem Lett, 2004):
In brackets after ≈: the same amount, converted by molar mass.

Experiments:
[1] = test system: Enterococcus faecium; assay: Minimal inhibitory concentration was evaluated against VanA Fm […]; type: functional
[2] = test system: Enterococcus sp.; assay: Minimal inhibitory concentration was evaluated against VanB (ATCC 51575); type: functional, enterococcus strain
Method in brief: (§1)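 MICs were determined by the NCCLS broth microdilution method. The strain panel included MSSA ATCC 13709, VanA E. faecium KPB-01, VanA E. faecalis MGH-01 and VanB ATCC 51575.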

[3] = test system: Staphylococcus aureus; assay: Minimal inhibitory concentration was evaluated against methicillin-resistant Staphylococcus aureus (ATCC 33591); type: functional
Method in brief: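 NCCLS broth microdilution susceptibility test, in vitro, against the MRSA strain ATCC 33591 as part of a Gram-positive panel with MSSA and vancomycin-resistant enterococci. Read-out is the minimal inhibitory concentration.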

[4] = test system: Staphylococcus aureus; assay: Minimal inhibitory concentration was evaluated against Staphylococcus aureus MSSA (ATCC 13709); type: functional; method in brief: as §1
[5] = test system: Enterococcus faecalis; assay: Minimal inhibitory concentration was evaluated against VanA Fs[…]; type: functional
[6] = Compound was evaluated for tissue distribution 24 hours after a 50 mg/kg dose was administered intravenously in urine; type: ADME, organism-based; set-up: dose 50 mg/kg, route intravenous; details: rat, iv
Method in brief: (§2)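 Male Sprague–Dawley rats were given a single intravenous dose of 50 mg/kg. Tissue or urine levels were determined 24 h after dosing.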

[7] = test system: Rattus norvegicus; assay: Compound was evaluated for tissue distribution 24 hours after a 50 mg/kg dose was administered intravenously in rat kidney; type: ADME, organism-based; set-up: dose 50 mg/kg, route intravenous; details: in vivo, iv; method in brief: as §2
[8] = test system: Rattus norvegicus; assay: Compound was evaluated for percent thiol tissue distribution 24 hours after a 50 mg/kg dose was administered intravenously in urine; type: ADME, organism-based; set-up: dose 50 mg/kg, route intravenous; details: in vivo, iv
Method in brief: (§3)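 Male Sprague–Dawley rats were dosed intravenously at 50 mg/kg and urine was sampled 24 h later. The metabolite percentage was calculated from the peak area ratio of the metabolite peak to the parent peak.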

[9] = test system: Rattus norvegicus; assay: Compound was evaluated for percent dimer tissue distribution 24 hours after a 50 mg/kg dose was administered intravenously in urine; type: ADME, organism-based; set-up: dose 50 mg/kg, route intravenous; details: in vivo, iv; method in brief: as §3
[10] = test system: Rattus norvegicus; assay: Compound was evaluated for percent dose tissue distribution 24 hours after a 50 mg/kg dose was administered intravenously in liver; type: ADME, organism-based; set-up: dose 50 mg/kg, route intravenous; details: in vivo, iv; method in brief: as §2

SMILES | MIC [1] [µg/mL] | MIC [2] [µg/mL] | MIC [3] [µg/mL] | MIC [4] [µg/mL] | MIC [5] [µg/mL] | dose excreted at 24 h [6] [%] | Dose [7] [%] | Dose [8] [%] | Dose [9] [%] | Dose [10] [%]
CCCCCCCCCCSSCCNC1(C)CC(OC2C(Oc3c4cc5cc3Oc3ccc(cc3Cl)[C@@H](O)[C@@H](NC(=O)[C@@H](CC(C)C)NC)C(=O)N[C@@H](CC(N)=O)C(=O)N[C@H]5C(=O)N[C@H]3C(=O)N[C@H](C(=O)N[C@H](C(=O)O)c5cc(O)cc(O)c5-c5cc3ccc5O)[C@H](O)c3ccc(c(Cl)c3)O4)OC(O)C(O)C2O)OC(C)C1O (stereo not given in full) | 3.1 (≈ 1.86 µM) | 0.6 (≈ 0.36 µM) | 2.4 (≈ 1.44 µM) | 1.2 (≈ 0.72 µM) | 3.1 (≈ 1.86 µM) | – | – | – | – | –
CCCCCCCCCSSCCCN[C@@]1(C)C[C@H](O[C@@H]2[C@@H](Oc3c4cc5cc3Oc3ccc(cc3Cl)[C@@H](O)[C@@H](NC(=O)[C@@H](CC(C)C)NC)C(=O)N[C@@H](CC(N)=O)C(=O)N[C@H]5C(=O)N[C@H]3C(=O)N[C@H](C(=O)N[C@H](C(=O)O)c5cc(O)cc(O)c5-c5cc3ccc5O)[C@H](O)c3ccc(c(Cl)c3)O4)O[C@@H](CO)[C@H](O)[C@@H]2O)O[C@H](C)[C@H]1O | 4.1 (≈ 2.44 µM) | 1.8 (≈ 1.07 µM) | 1.2 (≈ 0.714 µM) | 0.6 (≈ 0.357 µM) | 3.6 (≈ 2.14 µM) | – | – | – | – | –
CCCCCCCCSSCCN[C@@]1(C)C[C@H](O[C@@H]2[C@@H](Oc3c4cc5cc3Oc3ccc(cc3Cl)[C@@H](O)[C@@H](NC(=O)[C@@H](CC(C)C)NC)C(=O)N[C@@H](CC(N)=O)C(=O)N[C@H]5C(=O)N[C@H]3C(=O)N[C@H](C(=O)N[C@H](C(=O)O)c5cc(O)cc(O)c5-c5cc3ccc5O)[C@H](O)c3ccc(c(Cl)c3)O4)O[C@@H](CO)[C@H](O)[C@@H]2O)O[C@H](C)[C@H]1O | 6.3 (≈ 3.81 µM) | 2.4 (≈ 1.45 µM) | 0.2 (≈ 0.121 µM) | 0.2 (≈ 0.121 µM) | 4.7 (≈ 2.84 µM) | – | – | – | – | –
CCCCCCCCSSCCCN[C@@]1(C)C[C@H](O[C@@H]2[C@@H](Oc3c4cc5cc3Oc3ccc(cc3Cl)[C@@H](O)[C@@H](NC(=O)[C@@H](CC(C)C)NC)C(=O)N[C@@H](CC(N)=O)C(=O)N[C@H]5C(=O)N[C@H]3C(=O)N[C@H](C(=O)N[C@H](C(=O)O)c5cc(O)cc(O)c5-c5cc3ccc5O)[C@H](O)c3ccc(c(Cl)c3)O4)O[C@@H](CO)[C@H](O)[C@@H]2O)O[C@H](C)[C@H]1O | 4.7 (≈ 2.82 µM) | 1.8 (≈ 1.08 µM) | 0.4 (≈ 0.24 µM) | 3.1 (≈ 1.86 µM) | 3.8 (≈ 2.28 µM) | 1 | 0.5 | 2.3 | 15 | 4.9
CCCCCCCCCCNCCN[C@@]1(C)C[C@H](O[C@@H]2[C@@H](Oc3c4cc5cc3Oc3ccc(cc3Cl)[C@@H](O)[C@@H](NC(=O)[C@@H](CC(C)C)NC)C(=O)N[C@@H](CC(N)=O)C(=O)N[C@H]5C(=O)N[C@H]3C(=O)N[C@H](C(=O)N[C@H](C(=O)O)c5cc(O)cc(O)c5-c5cc3ccc5O)[C@H](O)c3ccc(c(Cl)c3)O4)O[C@@H](CO)[C@H](O)[C@@H]2O)O[C@H](C)[C@H]1O | 4.1 (≈ 2.51 µM) | 1.8 (≈ 1.1 µM) | 0.4 (≈ 0.245 µM) | 0.4 (≈ 0.245 µM) | 3.6 (≈ 2.21 µM) | 16 | 22 | – | – | 37
CN[C@H](CC(C)C)C(=O)N[C@H]1C(=O)N[C@@H](CC(N)=O)C(=O)N[C@H]2C(=O)N[C@H]3C(=O)N[C@H](C(=O)N[C@H](C(=O)O)c4cc(O)cc(O)c4-c4cc3ccc4O)[C@H](O)c3ccc(c(Cl)c3)Oc3cc2cc(c3O[C@H]2O[C@@H](CO)[C@H](O)[C@H](O)[C@@H]2OC2C[C@](C)(NCCCSSCCCN[C@]3(C)C[C@@H](O[C@H]4[C@H](Oc5c6cc7cc5Oc5ccc(cc5Cl)[C@@H](O)[C@@H](NC(=O)[C@@H](CC(C)C)NC)C(=O)N[C@@H](CC(N)=O)C(=O)N[C@H]7C(=O)N[C@H]5C(=O)N[C@H](C(=O)N[C@H](C(=O)O)c7cc(O)cc(O)c7-c7cc5ccc7O)[C@H](O)c5ccc(c(Cl)c5)O6)O[C@H](CO)[C@@H](O)[C@H]4O)O[C@@H](C)[C@@H]3O)[C@H](O)[C@@H](C)O2)Oc2ccc(cc2Cl)[C@H]1O (stereo not given in full) | 6.3 (≈ 2.07 µM) | 4.7 (≈ 1.54 µM) | 18.8 (≈ 6.17 µM) | 6.3 (≈ 2.07 µM) | 12.5 (≈ 4.11 µM) | – | – | – | – | –
CN[C@H](CC(C)C)C(=O)N[C@H]1C(=O)N[C@@H](CC(N)=O)C(=O)N[C@H]2C(=O)N[C@H]3C(=O)N[C@H](C(=O)N[C@H](C(=O)O)c4cc(O)cc(O)c4-c4cc3ccc4O)[C@H](O)c3ccc(c(Cl)c3)Oc3cc2cc(c3O[C@@H]2O[C@H](CO)[C@@H](O)[C@H](O)[C@H]2O[C@H]2C[C@](C)(N)[C@H](O)[C@H](C)O2)Oc2ccc(cc2Cl)[C@H]1O [VANCOMYCIN] | > 256 | > 256 | – | 0.7 (≈ 0.483 µM) | > 256 | – | – | – | – | –
CCCCCCCCCSSCCN[C@@]1(C)C[C@H](O[C@@H]2[C@@H](Oc3c4cc5cc3Oc3ccc(cc3Cl)[C@@H](O)[C@@H](NC(=O)[C@@H](CC(C)C)NC)C(=O)N[C@@H](CC(N)=O)C(=O)N[C@H]5C(=O)N[C@H]3C(=O)N[C@H](C(=O)N[C@H](C(=O)O)c5cc(O)cc(O)c5-c5cc3ccc5O)[C@H](O)c3ccc(c(Cl)c3)O4)O[C@@H](CO)[C@H](O)[C@@H]2O)O[C@H](C)[C@H]1O | 6.3 (≈ 3.78 µM) | 1.2 (≈ 0.72 µM) | 0.6 (≈ 0.36 µM) | 0.3 (≈ 0.18 µM) | 3.1 (≈ 1.86 µM) | – | – | – | – | –
CCCCCCCCCCCCCN[C@@]1(C)C[C@H](O[C@@H]2[C@@H](Oc3c4cc5cc3Oc3ccc(cc3Cl)[C@@H](O)[C@@H](NC(=O)[C@@H](CC(C)C)NC)C(=O)N[C@@H](CC(N)=O)C(=O)N[C@H]5C(=O)N[C@H]3C(=O)N[C@H](C(=O)N[C@H](C(=O)O)c5cc(O)cc(O)c5-c5cc3ccc5O)[C@H](O)c3ccc(c(Cl)c3)O4)O[C@@H](CO)[C@H](O)[C@@H]2O)O[C@H](C)[C@H]1O | 4.1 (≈ 2.51 µM) | 1.6 (≈ 0.981 µM) | 1.5 (≈ 0.919 µM) | 2.8 (≈ 1.72 µM) | 3.8 (≈ 2.33 µM) | 0.4 | 3.4 | – | – | 70
